Assay results: ChEMBL document CHEMBL1629563, “Pharmacokinetic and safety evaluation of BILR 355, a second-generation nonnucleoside reverse transcriptase inhibitor, in healthy volunteers” (Antimicrob Agents Chemother, 2008)

Tests used:
[1] = AUC (0 to infinity) in healthy human at 37.5 mg, po administered as single dose coadministered with 100 mg of ritonavir; format: ADME, organism-based; set-up: dose 37.5 mg, route oral, time infinity; details: plasma
Outline: (§1)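 Healthy male volunteers, fasted. Ritonavir 100 mg given 10 h before and again together with single oral BILR 355 in PEG solution. EDTA plasma sampled predose to 144 h. LC-MS/MS assay after protein precipitation. Noncompartmental analysis, AUC by linear up/log down trapezoidal rule; Vss = CL/F·(MRTp.o. − 1/Ka).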

[2] = Apparent oral clearance in healthy human at 75 mg, po administered as single dose coadministered with 100 mg of ritonavir; format: ADME, organism-based; details: in vivo; outline: as §1
[3] = AUC (0 to infinity) in healthy human at 100 mg, po administered as single dose; format: ADME, organism-based; set-up: dose 100 mg, time infinity, route oral; details: plasma
Outline: (§2)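 Healthy male volunteers, six active plus two placebo per dose group, single oral dose in PEG solution with 200 ml water after overnight fast; breakfast 60 to 90 min post-dose. EDTA plasma sampled predose to 144 h. Assayed by validated LC-MS/MS after protein precipitation. Noncompartmental analysis, AUC by linear up/log down trapezoidal rule; Vss = CL/F·(MRTp.o. − 1/Ka).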

[4] = tested on: Homo sapiens; test: Toxicity in healthy human assessed as occurrence of flatulence at 1 mg, po administered as single dose relative to control; format: organism-based; details: in vivo
[5] = Cmax in healthy human at 5 mg, po administered as single dose by high-pressure liquid chromatography-tandem mass spectrometry/mass spectrometry method; format: ADME, organism-based; set-up: dose 5 mg, route oral; details: in vivo
Outline: (§3)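 Single fasting oral dose of BILR 355 in PEG solution with 200 ml tap water, given to healthy males. Standard breakfast came 60-90 min after the dose. EDTA plasma was sampled predose to 144 h, stored below −18°C and assayed by LC-MS/MS after protein precipitation. Noncompartmental analysis gave Vz/F. Vss/F = CL/F·(MRTp.o. − 1/Ka), with Ka from compartmental modelling.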

[6] = Apparent volume of distribution at steady state in healthy human at 50 mg, po administered as single dose coadministered with 100 mg of ritonavir; format: ADME, organism-based; details: in vivo, read-out: Vss/F
Outline: (§4)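 Healthy male volunteers, fasted overnight, got one oral dose of BILR 355 in PEG solution with 200 ml water. Ritonavir 100 mg was given 10 h before and again with the dose. Plasma was sampled (EDTA) from predose to 144 h and assayed by validated LC-MS/MS. Cmax and Vz/F came from noncompartmental analysis. Vss/F = CL/F·(MRTp.o. − 1/Ka), with Ka from compartmental modelling.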

[7] = tested on: Homo sapiens; test: Toxicity in healthy human assessed as occurrence of constipation at 1 mg, po administered as single dose relative to control; format: organism-based; details: in vivo
[8] = tested on: Homo sapiens; test: Toxicity in healthy human assessed as occurrence of headache at 100 mg, po administered as single dose relative to control; format: organism-based; details: in vivo
[9] = Mean residence time in healthy human at 25 mg, po administered as single dose coadministered with 100 mg of ritonavir; format: ADME, organism-based; details: in vivo
[10] = tested on: Homo sapiens; test: Toxicity in healthy human assessed as occurrence of migraine at 1 mg, po administered as single dose relative to control; format: organism-based; details: in vivo
[11] = Apparent volume of distribution at steady state in healthy human at 12.5 mg, po administered as single dose; format: ADME, organism-based; details: in vivo, read-out: Vss/F; outline: as §2
[12] = Cmax in healthy human at 75 mg, po administered as single dose coadministered with 100 mg of ritonavir by high-pressure liquid chromatography-tandem mass spectrometry/mass spectrometry method; format: ADME, organism-based; set-up: dose 75 mg, route oral; details: in vivo; outline: as §4
[13] = AUC (0 to infinity) in healthy human at 62.5 mg, po administered as single dose coadministered with 100 mg of ritonavir; format: ADME, organism-based; set-up: dose 62.5 mg, time infinity, route oral; details: plasma; outline: as §1
[14] = AUC (0 to last) in healthy human at 12.5 mg, po administered as single dose; format: ADME, organism-based; set-up: dose 12.5 mg, route oral, time 0 - last; details: plasma; outline: as §2
[15] = Mean residence time in healthy human at 75 mg, po administered as single dose; format: ADME, organism-based; details: in vivo
[16] = Half life in healthy human at 75 mg, po administered as single dose coadministered with 100 mg of ritonavir; format: ADME, organism-based; details: in vivo
[17] = tested on: Homo sapiens; test: Toxicity in healthy human assessed as occurrence of abdominal pain at 100 mg, po administered as single dose relative to control; format: organism-based, Abdomen; details: in vivo
[18] = tested on: Homo sapiens; test: Toxicity in healthy human assessed as occurrence of headache at 25 mg, po administered as single dose relative to control; format: organism-based; details: in vivo
[19] = tested on: Homo sapiens; test: Toxicity in healthy human assessed as occurrence of maculopapular rash at 1 mg, po administered as single dose relative to control; format: organism-based; details: in vivo
[20] = Tmax in healthy human at 75 mg, po administered as single dose coadministered with 100 mg of ritonavir; format: ADME, organism-based; details: in vivo
[21] = tested on: Homo sapiens; test: Toxicity in healthy human assessed as occurrence of headache at 75 mg, po administered as single dose relative to control; format: organism-based; details: in vivo
[22] = tested on: Homo sapiens; test: Toxicity in healthy human assessed as occurrence of fatigue at 5 mg, po administered as single dose relative to control; format: organism-based; details: in vivo
[23] = Half life in healthy human at 5 mg, po administered as single dose; format: ADME, organism-based; details: in vivo
[24] = Mean residence time in high fat fed healthy human at 50 mg, po administered as single dose coadministered with 100 mg of ritonavir; format: ADME, organism-based; details: in vivo
[25] = tested on: Homo sapiens; test: Toxicity in healthy human assessed as occurrence of fatigue at 25 mg, po administered as single dose coadministered with 100 mg of ritonavir; format: organism-based; details: in vivo
[26] = tested on: Homo sapiens; test: Toxicity in healthy human assessed as occurrence of frequent bowel movements at 25 mg, po administered as single dose relative to control; format: organism-based; details: in vivo
[27] = tested on: Homo sapiens; test: Toxicity in healthy human assessed as occurrence of increase in alanine aminotransferase level at 1 mg, po administered as single dose relative to control; format: organism-based; details: in vivo
[28] = Apparent volume of distribution at steady state in healthy human at 75 mg, po administered as single dose; format: ADME, organism-based; details: in vivo, read-out: Vss/F; outline: as §3
[29] = AUC (0 to last) in healthy human at 25 mg, po administered as single dose coadministered with 100 mg of ritonavir; format: ADME, organism-based; set-up: dose 25 mg, route oral, time 0 - last; details: plasma; outline: as §1
[30] = Drug excretion in healthy human urine assessed as unchanged drug at 100 mg, po administered as single dose by high-pressure liquid chromatography-tandem mass spectrometry/mass spectrometry method; format: ADME, organism-based; details: read-out: Drug uptake
Outline: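 Urine was collected by weight after one oral dose of BILR 355 in PEG solution in fasted healthy males. Intervals were predose blank, 0-6, 6-24 and 24-72 h, with the bladder voided before each. Aliquots were stored at −20°C and assayed by LC-MS/MS. fe = amount of unchanged drug excreted (Ae) as a percentage of the administered dose.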

[31] = tested on: Homo sapiens; test: Toxicity in healthy human assessed as occurrence of migraine at 12.5 mg, po administered as single dose relative to control; format: organism-based; details: in vivo
[32] = Renal clearance in high fat fed healthy human at 50 mg, po administered as single dose coadministered with 100 mg of ritonavir by high-pressure liquid chromatography-tandem mass spectrometry/mass spectrometry method; format: ADME, organism-based, Kidney; details: in vivo, read-out: CL_renal (converted)
[33] = AUC (0 to infinity) in healthy human at 12.5 mg, po administered as single dose; format: ADME, organism-based; set-up: dose 12.5 mg, route oral, time infinity; details: plasma; outline: as §2
[34] = Apparent volume of distribution at steady state in healthy human at 25 mg, po administered as single dose; format: ADME, organism-based; details: in vivo, read-out: Vss/F; outline: as §2
[35] = Apparent oral clearance in healthy human at 37.5 mg, po administered as single dose coadministered with 100 mg of ritonavir; format: ADME, organism-based; details: in vivo; outline: as §1

With `CCN1c2ncc(CCOc3cc[n+]([O-])c4ccccc34)cc2C(=O)N(C)c2cccnc21` [BILR 355] the AUC(0-inf) [1] was 5960 ng·h/mL, the CL/F [2] was 106 mL/min and the AUC(0-inf) [3] was 1310 ng·h/mL. The Activity [4] was 0%, the Cmax [5] was 4.36 ng/mL and the Vd/F [6] was 125 L. It also gave an Activity [7] of 0%, an Activity [8] of 0% and an MRT [9] of 18.1 h. The Activity [10] was 0%, the Vd/F [11] was 1460 L and the Cmax [12] was 812 ng/mL. For the same molecule, the AUC(0-inf) [13] was 7630 ng·h/mL, the AUC(0-t) [14] was 56.2 ng·h/mL and the MRT [15] was 2.95 h. It also gave a half-life [16] of 11.9 h, an Activity [17] of 0% and an Activity [18] of 16.7%. For the same molecule, the Activity [19] was 0%, the Tmax [20] was 1.63 h and the Activity [21] was 0%. It also gave an Activity [22] of 0%, a half-life [23] of 5.02 h and an MRT [24] of 18.7 h. For the same molecule, the Activity [25] was 0%, the Activity [26] was 0% and the Activity [27] was 0%. It also gave a Vd/F [28] of 608 L, an AUC(0-t) [29] of 4140 ng·h/mL and a dose excreted [30] of 0.816%. The Activity [31] was 0%, the CL renal [32] was 4.98 mL/min and the AUC(0-inf) [33] was 71.8 ng·h/mL. It also gave a Vd/F [34] of 914 L and a CL/F [35] of 109 mL/min.
